For one molecule, IC50 results are on record in ChEMBL document CHEMBL1136733, “Pyrrolopyrazinedione-based inhibitors of human hormone-sensitive lipase” (J Med Chem, 2003).

Assay [1] has as its target T1, Hormone-sensitive lipase (Homo sapiens, UniProt Q05469).
T1 sequence (Q05469 whole entry): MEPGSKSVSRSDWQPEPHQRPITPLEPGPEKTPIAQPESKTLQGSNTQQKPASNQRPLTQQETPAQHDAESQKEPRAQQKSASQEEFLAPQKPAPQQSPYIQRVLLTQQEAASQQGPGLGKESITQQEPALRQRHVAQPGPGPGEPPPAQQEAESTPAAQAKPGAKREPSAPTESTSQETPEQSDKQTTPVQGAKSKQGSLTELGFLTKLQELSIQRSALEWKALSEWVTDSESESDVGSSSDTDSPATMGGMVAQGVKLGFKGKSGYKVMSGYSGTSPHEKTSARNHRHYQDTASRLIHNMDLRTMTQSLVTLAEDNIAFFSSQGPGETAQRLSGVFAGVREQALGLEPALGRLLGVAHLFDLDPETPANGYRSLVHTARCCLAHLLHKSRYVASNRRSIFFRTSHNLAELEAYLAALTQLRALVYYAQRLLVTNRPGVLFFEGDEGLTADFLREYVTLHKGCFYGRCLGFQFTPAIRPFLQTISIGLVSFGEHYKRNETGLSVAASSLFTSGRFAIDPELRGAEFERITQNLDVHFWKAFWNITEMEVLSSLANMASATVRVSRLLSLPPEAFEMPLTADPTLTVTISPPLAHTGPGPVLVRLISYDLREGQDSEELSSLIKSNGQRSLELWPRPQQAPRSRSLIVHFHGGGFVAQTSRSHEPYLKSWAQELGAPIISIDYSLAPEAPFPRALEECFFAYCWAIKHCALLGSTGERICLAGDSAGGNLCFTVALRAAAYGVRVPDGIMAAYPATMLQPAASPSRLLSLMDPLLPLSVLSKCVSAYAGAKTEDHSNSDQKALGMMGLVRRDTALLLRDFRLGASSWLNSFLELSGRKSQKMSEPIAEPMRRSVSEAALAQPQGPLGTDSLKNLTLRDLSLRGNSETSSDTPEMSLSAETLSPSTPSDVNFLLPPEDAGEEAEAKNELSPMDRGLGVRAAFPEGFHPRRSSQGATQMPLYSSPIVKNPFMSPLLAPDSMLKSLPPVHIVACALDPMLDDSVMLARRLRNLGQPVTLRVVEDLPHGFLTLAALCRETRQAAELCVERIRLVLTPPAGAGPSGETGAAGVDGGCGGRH
Nature of the assay: Inhibitory activity against human hormone-sensitive lipase (HSL) expressed in the baculovirus was determined by p-nitrophenyl butyrate (PNPB) assay. Summed up:
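Recombinant human HSL (His-tagged, Sf9/baculovirus, Ni-NTA purified), 10 ng per reaction in 20 mM KPO4 pH 7.4, 1 mM EDTA, 0.1% Triton X-100, 5 mM p-nitrophenyl butyrate, 5% DMSO. Incubated 1 h at 27 °C, absorbance read at 400 nm. Full 8-point IC50 curves run in triplicate.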

In assay [2] the target is T1, Hormone-sensitive lipase. Nature of the assay: Inhibitory activity against Human Hormone-sensitive lipase (HSL) expressed in the baculovirus was determined by HSL [14 C] cholesteryl oleate assay. Summed up:
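Recombinant human HSL from Sf9/baculovirus expression, Ni-NTA purified. Substrate was a [14C]cholesteryl oleate emulsion. IC50 derived from 8-point concentration curves run in triplicate.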

The term IC50 denotes the midpoint of a concentration-inhibition curve. Turning to `COC(=O)C1CC2(COCc3ccccc3)C(=O)N(CCCCc3ccccc3)CC(=O)N2C1c1ccco1` (configuration not stated), the half-inhibitory concentration (IC50) at Hormone-sensitive lipase [1] stood at 210 nM; against Hormone-sensitive lipase [2], 260 nM.
